Screening data from PubChem.
In the library only some 2.9% were active in any assay of this set; here they are far more common.
VIM-2 inh – VIM-2 metallo-beta-lactamase inhibitors, primary screen, biochemical, epi-absorbance readout, Pseudomonas aeruginosa enzyme; purified VIM-2, nitrocefin hydrolysis, epi-absorbance fluorescence; inhibition, % at 5.6 µM; 290,000 tested, 0.89% active;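 active means inhibition above the mean of all tested compounds plus 3 SD, cutoff set per screening run, cut at about 7.5% in these data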;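 further: red hydrolysis product quenches plate fluorescence so inhibitors raise well fluorescence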
PolyA inhibitor – polyadenylation inhibitors in yeast reporter cells, primary screen, luminescence, S. cerevisiae. S. cerevisiae SKY197-pL101 polyadenylation reporter, beta-gal luminescence; efflux-impaired pdr1/pdr3 knockout yeast; score 100 = 6 SD above DMSO. activity score, % at 12 µM. 300,000 tested, 0.02% active. AID 1875, 2009;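 active means lowest replicate activity score at least 50, where 100 means six control SD above control mean; inconclusive means lowest score under 50 but half or more replicates reach 50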;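 further: yeast exposed to compound for 9 h at 30 °C; higher score means more reporter readthrough which indicates perturbed polyadenylation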
NALP1 inh – NALP1 inflammasome inhibitors in reconstituted yeast, colorimetric, S. cerevisiae, triplicate retest; S. cerevisiae NALP1/ASC/caspase-1 growth, X-gal OD620, 72 h; inhibition, % at 10 µM; 280,000 tested, 0.61% active; in the data active means inhibition mostly above about 24%, no sharp cut-off; inactive means mostly below about 32%
NALP3 yeast inh – NALP3 inflammasome inhibitors in reconstituted yeast, primary screen, luminescence, uHTS | Yeast reconstituted NLRP3/ASC/caspase-1, beta-gal luminescence, 24 h | inhibition, % at 10 µM | 330,000 tested, 0.39% active;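 active means inhibition of 50% or more; inactive means inhibition below 50%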
SUMO Mot1 rescue – yeast Mot1-301 growth rescue at high temperature, primary screen, SUMOylation pathway inhibitor project, S. cerevisiae, ATP luminescence, 38.5C; S. cerevisiae Mot1-301 growth rescue; percent above DMSO median, 100 means doubled; growth rescue, % at 18.8 µM; 320,000 tested, 1% active;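 active means every valid replicate shows activation above 250% relative to neutral control wells; inactive means the rest, any valid replicate at or below 250%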
IMP-1 inhibitor – IMP-1 metallo-beta-lactamase inhibitors, primary screen, biochemical, epi-absorbance readout, Pseudomonas aeruginosa enzyme; 290,000 tested, 0.45% active; inhibition, % at 5.6 µM; purified IMP-1, nitrocefin hydrolysis, epi-absorbance fluorescence;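 active means inhibition above the mean plus 3 SD of all compounds in the same screening run, cut at about 4.5% in these data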
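System: purified recombinant IMP-1 beta-lactamase. Medium: Zinc- and detergent-supplemented HEPES buffer, pH 7.1. Compound: one 5.6 µM dose […]. Schedule: 15 min preincubation plus 25 min reaction at 25 °C. Technique: Epi-absorbance fluorescence, 480 nm excitation, 530 nm emission.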
NALP3 yeast conf – NALP3 inhibitors retested in yeast, confirmation, luminescence, single concentration | yeast expressing human NALP3 | 1,300 tested, 81% active | inhibition, % at 10 µM | shares compounds with NALP3 yeast inh | AID 435006, 2010; in the data active means inhibition above about 48%
Casp1-ASC yeast – CASP1-PYCARD signaling inhibition in yeast, confirmatory test, counterassay for NLRP3 inhibitor program, one-dose; shares compounds with NALP3 yeast inh; inhibition, % at 10 µM; 1,000 tested, 66% active; yeast expressing Caspase-1-ASC, luminescence counter screen
NALP3 retest – NALP3 inhibitors in yeast, repeat test, confirmation, luminescence, single concentration, retest. shares compounds with NALP3 yeast inh. yeast expressing human NALP3, luminescence read-out. inhibition, % at 10 µM. 1,000 tested, 53% active
A number is an active result; . = inactive; ? = inconclusive; / = no result shown. Unless noted, no stated cut-off is given here; in the data, active means inhibition above about 50%; inactive means the rest.

SMILES	VIM-2 inh	PolyA inhibitor	NALP1 inh	NALP3 yeast inh	SUMO Mot1 rescue	IMP-1 inhibitor	NALP3 yeast conf	Casp1-ASC yeast	NALP3 retest
CCc1ccc(CN(C)C(C)C(=O)NCc2ccccc2)cc1 (stereo unspecified)	.	.	.	/	.	.	/	/	/
O=C(CCN1CCC(c2cccs2)=N1)c1cccs1	.	.	.	90	.	.	90	96	87
COc1cccc2c1C(=O)c1c(O)c3c(c(O)c1C2=O)C[C@@](O)(C(=O)CO)C[C@@H]3O[C@H]1C[C@H](N)[C@H](O)[C@H](C)O1	24	.	.	65	.	5.7	69	75	66
CN(c1ccccc1C(=O)NCc1ccccc1Cl)S(=O)(=O)c1ccccc1	.	.	.	.	.	.	/	/	/
COc1ccccc1NC(=O)CSCc1ccc([N+](=O)[O-])cc1	.	.	41	65	.	.	60	59	51
NC(=S)N/N=C/c1ccc(C23CC4CC(CC(C4)C2)C3)cc1	.	.	.	64	.	.	.	/	/
COc1ccc(NC(=O)c2c(N)no[n+]2[O-])cc1	.	.	.	.	.	.	/	/	/
Cc1ccc2c(c1)sc(=NC(=O)c1cccs1)n2C	.	.	.	58	.	.	.	.	.
COc1ccc(C(=O)c2no[n+]([O-])c2C(=O)c2ccc(OC)cc2)cc1	.	.	.	70	.	.	80	81	62
S=c1nc(NCc2cccc(Cl)c2)c2ccccc2[nH]1	.	.	.	.	.	.	/	/	/
CC(Nc1c[nH]c(=O)[nH]c1=O)c1ccccc1 (stereo unspecified)	.	.	.	.	.	.	/	/	/
CSc1ccccc1C(=O)N1CCN(S(=O)(=O)c2sc(C(=O)O)c(C)c2C(=O)O)CC1	/	/	/	.	.	/	/	/	/
CN1CCN(c2cc(-c3ccccc3)nc3cc(-c4ccc(F)cc4)nn23)CC1	.	.	.	52	.	.	63	68	66
COc1ccc(-c2ccc(S(=O)(=O)N3CCCC3)cc2)cc1	.	.	.	53	.	.	.	54	.
CC(=O)Oc1ccc(Oc2ccc(-c3noc(C)n3)cc2)cc1	.	?	.	56	.	.	72	70	56
COc1ccc2c(c1)CC/C2=N\OC(=O)c1cccc(C)c1	.	.	.	52	.	.	.	/	/
OC(CNCC1CCCO1)Cn1c2ccccc2c2ccccc21 (stereo unspecified)	.	.	.	.	.	.	/	/	/
COc1ccc(S(=O)(=O)N2CCN(c3nc(C)cc(C)n3)CC2)cc1	.	.	.	53	.	.	65	63	58
Cc1cccc(/C=C/c2onc(C)c2[N+](=O)[O-])n1	/	.	/	89	.	/	63	96	77
CCn1c(=O)c2cc(C(=O)N3CCCC3)sc2c2ccccc21	.	.	.	.	/	.	/	/	/
COc1ccc2[nH]c3c(C)c4ccncc4c(C)c3c2c1	.	.	55	89	.	.	96	99	91
CC(C)(C)c1csc(N/N=C/c2cccnc2)n1	.	.	.	58	.	.	68	76	56
Cn1c(=NC(=O)COc2ccccc2)sc2ccccc21	.	.	.	60	.	.	.	/	/
C[C@@H](CN1CCC(Cc2ccccc2)CC1)[C@@H](O)c1ccc(O)cc1	/	/	/	.	.	/	/	/	/
CCc1nn(CC(=O)NCCCN2CCN(CC)CC2)c(=O)c2cc3occc3n12	.	.	.	.	.	.	/	/	/
SMILES	VIM-2 inh	PolyA inhibitor	NALP1 inh	NALP3 yeast inh	SUMO Mot1 rescue	IMP-1 inhibitor	NALP3 yeast conf	Casp1-ASC yeast	NALP3 retest
CCCOc1cc(C)c(S(=O)(=O)N2CCOCC2)cc1C	.	.	.	57	.	.	52	/	/
Cc1cc(S(=O)(=O)N2CCCCCC2)c(Cl)cc1Cl	.	.	.	61	.	.	64	71	.
OCC1CCCCN1CC(O)COC(c1ccc(F)cc1)c1ccc(F)cc1 (stereo unspecified)	.	.	.	.	.	.	/	/	/
C(=N\Nc1nc(-c2ccccc2)cs1)/c1cccnc1	.	.	.	.	.	.	/	/	/
COc1ccccc1C(=O)NC1CC(C)(C)NC(C)(C)C1	.	.	.	.	.	.	/	/	/
O=C(CCNC(=O)N1CCn2c1nc1ccccc12)NCc1ccccc1Cl	.	.	.	.	.	.	/	/	/
N#Cc1cccc(S(=O)(=O)NNC(=O)C23CC4CC(CC(C4)C2)C3)c1	/	/	/	.	.	/	/	/	/
Clc1nnc(N/N=C/c2ccccc2)c2ccccc12	.	.	.	60	.	.	71	.	.
COc1cccc(CNS(=O)(=O)c2ccc3c(c2)CCN3C(=O)C2CC2)c1	.	.	.	.	/	.	/	/	/
C=CCn1c(SCC(=O)Nc2cccc(S(N)(=O)=O)c2)nnc1C1CCCCC1	/	/	/	.	/	/	/	/	/
Cc1ccc(Nc2nc(N)c3ccccc3n2)cc1Cl	.	.	.	55	.	.	65	.	.
C/C(CC1CC2=C(CC1(C)C)C(C)(C)CCC2)=N\NC(N)=S (stereo unspecified)	.	.	.	.	.	.	/	/	/
Nn1c(SCC(=O)NC2CCS(=O)(=O)C2)nnc1-c1ccco1 (stereo unspecified)	/	/	/	.	.	/	/	/	/
CCOc1cc(C)c(S(=O)(=O)N2CCCC2)cc1C	.	.	.	83	.	.	80	90	81
COC(=O)c1ccccc1NC(=O)C1CCCN(S(=O)(=O)c2ccc(OC)cc2)C1 (stereo unspecified)	.	.	.	64	.	.	77	63	60
COc1cc(Cl)ccc1OCc1cc(C(=O)N2C[C@]3(C)C[C@H]2CC(C)(C)C3)no1	.	.	.	.	.	.	/	/	/
Cc1ccc(NC(=O)CCN2C(=O)c3cccc([N+](=O)[O-])c3C2=O)c(Br)c1	.	.	.	.	.	.	/	/	/
S=C(Nc1cc(Cl)cc(Cl)c1)NC1CCN(Cc2ccccc2)CC1	.	.	.	56	.	.	53	/	/
O=C(CO/N=C/c1cccc([N+](=O)[O-])c1)NC1CCCCC1	.	.	.	.	.	.	/	/	/
Cc1cccc(N/C=C/c2onc(C)c2[N+](=O)[O-])c1	.	.	.	.	.	.	/	/	/
CC1CCCCN1S(=O)(=O)c1cnc(Cl)c(Br)c1 (stereo unspecified)	.	.	.	55	.	.	54	/	/
